Data set [1] can be described thus: Solubility of the compound in water after 40 hrs. In kind it is physicochemical. The following applies: for solubility: buffer, 40 h; for solubility at 40 h: water.
A short description of data set [2]: Induction of w794 DNA alkylation (unknown origin) after 2 hrs by densitometric analysis relative to duocarmycin SA. Summed up: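 Loss of full-length labeled DNA quantified by densitometry of remaining non-alkylated DNA. Relative alkylation efficiency corrected for the 10-fold differences in compound concentrations used.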
In data set [3] the test system is L1210. Put plainly: Cytotoxicity against mouse L1210 cells after 72 hrs by phosphatase assay. Format: functional, cell-based. The following applies: L1210, 72 h. The gist of the method: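 L1210 mouse lymphocytic leukemia cells seeded at 30,000 cells/mL in DMEM + 10% FBS, 100 μL/well, 24 h at 37 °C, 5% CO2; DMSO serial 10-fold dilutions added, six concentrations over 0–100 nM or 0–1000 nM, duplicate, 72 h.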

Data set [4] can be described thus: Displacement of ethidium bromide from hairpin 5'AAAAA duplex DNA sequence (unknown origin) at 10 equivalent compound dose after 5 mins by FID assay.
Data set [5] is described as follows: Displacement of ethidium bromide from hairpin 5'AAAAA duplex DNA sequence (unknown origin) at 2 equivalent compound dose after 5 mins by FID assay.

Values after ≈ are worked out from the molar mass of the structure shown.

As usually defined, the solubility is the concentration that dissolves in the medium under given conditions. Higher therefore signals a readily soluble substance. Usually IC50 stands for the concentration that inhibits the measured activity by half. The low end stands for greater potency in that assay, the high end for weaker potency in that assay. A word on the inhibition: it is the percentage by which the read-out fell short of the control.

Molecule `COCCOCCOCCOc1cc2cc(C(=O)N3C[C@@H](CCl)c4c3cc(O)c3[nH]c(C(=O)OC)cc43)[nH]c2c(OCCOCCOCCOC)c1OCCOCCOCCOC` came in with a solubility in data set [1] of 80000 µg/mL (≈ 87900 µM). Moreover, the fold change (FC) in data set [2] was 0.009. In data set [3], this molecule had an IC50 of 3.5 nM.
Consider `COCCOCCOCCOc1c(OC)cc2cc(C(=O)N3C[C@@H](CCl)c4c3cc(O)c3[nH]c(C(=O)OC)cc43)[nH]c2c1OC`, for which, in data set [3], the midpoint of inhibition, the IC50, lay at 0.07 nM.
With `COCCOCCOCCOCCOCCOc1c(OC)cc2cc(C(=O)N3C[C@@H](CCl)c4c3cc(O)c3[nH]c(C(=O)OC)cc43)[nH]c2c1OC`, the IC50 in data set [3] turned out to be 0.25 nM.
As for `COCCOCCOCCOCCOCCOc1cc2cc(C(=O)N3C[C@@H](CCl)c4c3cc(O)c3[nH]c(C(=O)OC)cc43)[nH]c2c(OCCOCCOCCOCCOCCOC)c1OCCOCCOCCOCCOCCOC`, in data set [1], the solubility is more than 12000 µg/mL. Further, in data set [2], the fold change (FC) turned out to be 0.0002. In data set [3], this molecule had a concentration for half-maximal inhibition (IC50) of 370 nM.
Turning to `COCCOCCOc1cc2cc(C(=O)N3C[C@@H](CCl)c4c3cc(O)c3[nH]c(C(=O)OC)cc43)[nH]c2c(OCCOCCOC)c1OCCOCCOC`, the inhibition was found to be 27% in data set [4] and 0% in data set [5]. Further, the concentration in solution in data set [1] (solubility at 40 h) came to 2000 µg/mL (≈ 2570 µM). Besides, the fold change (FC) in data set [2] amounted to 0.08. Also, the IC50 in data set [3] is 0.26 nM.
Take `COCCOCCOCCOCCOc1cc2cc(C(=O)N3C[C@@H](CCl)c4c3cc(O)c3[nH]c(C(=O)OC)cc43)[nH]c2c(OCCOCCOCCOCCOC)c1OCCOCCOCCOCCOC`: the solubility in data set [1] was more than 19000 µg/mL. For the same molecule, the fold change (FC) in data set [2] turned out to be 0.001. The molecule further returned an IC50 in data set [3] of 35 nM.
For the molecule `COCCOc1c(OC)cc2cc(C(=O)N3C[C@@H](CCl)c4c3cc(O)c3[nH]c(C(=O)OC)cc43)[nH]c2c1OC`, in data set [3], the IC50 worked out at 0.018 nM.
In the case of `COCCOc1cc2cc(C(=O)N3C[C@@H](CCl)c4c3cc(O)c3[nH]c(C(=O)OC)cc43)[nH]c2c(OCCOC)c1OCCOC`, the inhibition came to 50% in data set [4] and 10% in data set [5]. This molecule also came in with a solubility at 40 h in data set [1] of 740 µg/mL (≈ 1150 µM). The fold change (FC) in data set [2] was determined as 0.9. Besides, in data set [3], 0.037 nM corresponded to half-maximal inhibition (IC50).
`COCCOCCOCCOCCOc1c(OC)cc2cc(C(=O)N3C[C@@H](CCl)c4c3cc(O)c3[nH]c(C(=O)OC)cc43)[nH]c2c1OC` displayed a half-inhibitory concentration (IC50) in data set [3] of 0.11 nM.
For the molecule `COC(=O)c1cc2c3c(cc(O)c2[nH]1)N(C(=O)c1cc2cc(OC)c(OC)c(OC)c2[nH]1)C[C@H]3CCl`, the inhibition came out at 97% in data set [4] and 53% in data set [5]. The molecule further gave a solubility at 40 h in data set [1] of 460 µg/mL (≈ 895 µM). In data set [2], the fold change (FC) came out at 1. In addition, the concentration for half-maximal inhibition (IC50) in data set [3] amounted to 0.008 nM.
`COCCOCCOc1c(OC)cc2cc(C(=O)N3C[C@@H](CCl)c4c3cc(O)c3[nH]c(C(=O)OC)cc43)[nH]c2c1OC` displayed a 50% inhibitory concentration (IC50) in data set [3] of 0.035 nM.

Values taken from ChEMBL document CHEMBL2417504, “A fundamental relationship between hydrophobic properties and biological activity for the duocarmycin class of DNA-alkylating antitumor drugs: hydrophobic-binding-driven bonding” (J Med Chem, 2013).
